Only some compounds are listed: those with a hit (about 1.5% of all), similar ones and a draw of the others.
MDM2 E3 inh: inhibitors of human Mdm2 E3 ubiquitin ligase | Q00987 | cell-based MDM2 ubiquitination luciferase reporter, 2 h; 0 = plate control, 100 = twice control, blank-subtracted | signal enhancement, % at 5 µM | 210,000 compounds, 0.11% hits | AID 1230;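 active = signal enhancement of 30% or more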;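 note: luminescence tracks abundance of the self-degrading MDM2-luciferase fusion protein; higher signal means inhibition of MDM2 E3 ligase activity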
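Material: Stable MDM2–luciferase fusion reporter cells | Amount: 2000 cells seeded into each well | Dosing: One concentration, 5 µM, with 0.2% DMSO | Incubation: 4 h cell settling then 2 h compound exposure, 37 °C | Measured by: Luciferase luminescence | Read-out basis: % enhancement relative to plate controls after blank subtraction | Benchmarks: Control and blank well means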
Pf gamet viab: kills late stage P. falciparum gametocytes; 150,000 compounds, 0.065% hits; AID 743093; inhibition, % at 10.9 µM; P. falciparum stage V gametocytes, ATP luminescence, 24 h;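 active = inhibition above the mean plus 3 SD of compounds within the control limits, set per campaign, cut at about 38% in these data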;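 note: 0% = DMSO wells and 100% = medium only without gametocytes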
Wee1 degr inh: inhibitors of human Wee1 degradation; P30291; HeLa Luc-Wee1K328M stability, luciferase luminescence; 100% = proteasome inhibitor MG132 effect; reporter increase, % at 5 µM; 220,000 compounds, 1.2% hits; AID 1321;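 active = activation above the mean of all tested compounds plus 3 SD, set per screening run, cut at about 8.8% in these data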;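 note: cells exposed to compound for 20 h before luminescence read; 0% = DMSO alone and 100% = MG132 at 30 µM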
Calpain2 inh: blocks pig calpain II enzyme activity; purified calpain II, fluorogenic peptide substrate, 30 min; inhibition, % at 16 µM; 220,000 compounds, 0.37% hits;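 active = inhibition above about 50%, limit read from the data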
Hsp70 activator: switches on Hsp70 transcription; HeLa Hsp70 promoter luciferase reporter, luminescence; scaled: vehicle 0, proteasome-inhibitor control 100%; activation, % at 10 µM; 200,000 compounds, 0.04% hits; AID 1203;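 active = activation above the mean across all tested compounds plus 3 SD, cutoff set per campaign, cut at about 5.5% in these data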;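 note: 100% = MG132 at 30 µM as the positive control and 0% = DMSO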
Wee1 stab conf: confirmation of human Wee1 degradation inhibitors; shares compounds with Wee1 degr inh; HeLa Luc-Wee1K328M degradation, luminescence; vehicle 0%, proteasome-blocked wells 100%; activation, % at 5 µM; 1,100 compounds, 4% hits; AID 1410; in the data active = activation above about 8.9%
An asterisk follows results filed as active; x = not tested or not shown.

SMILES	MDM2 E3 inh	Pf gamet viab	Wee1 degr inh	Calpain2 inh	Hsp70 activator	Wee1 stab conf
Oc1ccccc1-c1cc(-c2ccc(F)cc2)n[nH]1	x	-4.8	x	x	x	x
Cc1cc(C(=O)NN=C2CCCCCC2)c(C)o1	x	-20.2	-0.4	15.3	x	x
O=C1CC(C(=O)Nc2ccccc2)N=C(N2CCOCC2)N1 (stereo not given)	-18.4	x	11.4*	-16.1	-0.3	4.3
O=[N+]([O-])c1ccc(COc2cccc(CNc3ccc(F)cc3)c2)cc1	-8.3	x	14.6*	21.1	-0.2	0.1
Cc1ccc2c(c1)N(CC(=O)Nc1ccccc1F)C(=O)C(C)O2 (stereo not given)	x	-13.6	x	x	x	x
Nc1ccc(N=Nc2ccccc2O)c(N)c1	x	-8.9	x	x	x	x
CCOC(=O)C1=C(c2ccccc2)NC(=S)NC1c1cccc([N+](=O)[O-])c1 (stereo not given)	-12.3	-14.6	11.6*	-24.1	-0.4	-1.4
C=CCSc1nc2ccccc2n1C(=O)/C=C/c1ccc(OC)c(OC)c1	4.9	x	-2.6	8.8	0.2	x
Cc1ccccc1OCCn1cc(C(=S)N2CCN(C)CC2)c2ccccc21	8.9	11.0	13.2*	-19.4	-0.5	0.2
CC(=O)OCC(=O)[C@@]1(OC(C)=O)[C@@H](C)C[C@H]2[C@@H]3C[C@H](F)C4=CC(=O)C=C[C@]4(C)[C@@]3(F)[C@@H](O)C[C@@]21C	x	x	0.7	-8.3	-0.4	x
Cn1c(O)c(C2=c3ccccc3=NC2=O)sc1=Nc1ccc(Cl)cc1	13.3	1.9	12.9*	8.9	-0.1	3.4
